In ChEMBL document CHEMBL1268844, “Synthesis of novel 3-amino and 29-hydroxamic acid derivatives of glycyrrhetinic acid as selective 11β-hydroxysteroid dehydrogenase 2 inhibitors” (Bioorg Med Chem, 2010):
One block for each compound: values may come before it.

What was measured:
[1] = biological target: T1, 11-beta-hydroxysteroid dehydrogenase type 2 (Homo sapiens, UniProt P80365); assay: Inhibition of human recombinant 11beta-HSD2 expressed in HEK293 cells assessed as conversion of [1,2,6,7-3H]-cortisol to cortisone by scintillation counting; type: cell-based
T1 sequence (P80365 whole entry): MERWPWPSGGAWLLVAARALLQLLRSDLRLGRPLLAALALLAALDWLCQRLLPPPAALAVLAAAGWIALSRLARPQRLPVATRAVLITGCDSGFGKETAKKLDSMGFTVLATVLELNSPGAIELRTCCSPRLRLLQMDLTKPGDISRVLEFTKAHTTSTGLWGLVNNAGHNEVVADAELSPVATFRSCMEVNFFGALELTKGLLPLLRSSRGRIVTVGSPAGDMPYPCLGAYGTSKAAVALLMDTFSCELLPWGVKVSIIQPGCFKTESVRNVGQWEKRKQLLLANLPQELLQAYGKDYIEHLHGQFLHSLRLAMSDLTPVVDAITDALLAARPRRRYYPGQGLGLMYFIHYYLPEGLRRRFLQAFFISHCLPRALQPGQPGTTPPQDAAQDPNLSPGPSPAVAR

[2] = biological target: T2, 11-beta-hydroxysteroid dehydrogenase 1 (Homo sapiens, UniProt P28845); assay: Inhibition of human recombinant 11beta-HSD1 expressed in HEK293 cells assessed as conversion of [1,2-3H]-cortisone to cortisol by scintillation counting; type: cell-based
Target sequence in this assay (P28845 whole entry): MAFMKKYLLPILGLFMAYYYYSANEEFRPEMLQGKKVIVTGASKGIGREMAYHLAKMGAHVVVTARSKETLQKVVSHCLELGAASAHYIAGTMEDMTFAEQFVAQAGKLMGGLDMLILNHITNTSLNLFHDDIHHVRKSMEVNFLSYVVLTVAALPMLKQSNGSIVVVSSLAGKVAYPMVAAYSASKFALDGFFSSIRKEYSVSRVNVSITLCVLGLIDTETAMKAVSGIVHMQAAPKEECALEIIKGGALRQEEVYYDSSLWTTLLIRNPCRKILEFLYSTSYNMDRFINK

[3] = biological target: T3, 11-beta-hydroxysteroid dehydrogenase type 2 (Homo sapiens) (UniProt P80365); assay: Inhibition of human recombinant 11beta-HSD2 expressed in HEK293 cells assessed as residual conversion of [1,2,6,7-3H]-cortisol to cortisone at 0.2 uM by scintillation counting; type: cell-based
T3 sequence (whole entry): T1 sequence (P80365 whole entry)
Outline: (§1)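 HEK-293 cells transfected with pcDNA3 encoding human enzyme carrying C-terminal FLAG tag. Compounds diluted from DMSO stocks, used immediately, screened at final 200 nM. Reactions stopped with methanol containing 2 mM unlabeled cortisone and cortisol. Steroids separated by TLC, then scintillation counting; readout is residual substrate conversion.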

[4] = biological target: T2, 11-beta-hydroxysteroid dehydrogenase 1; assay: Inhibition of human recombinant 11beta-HSD1 expressed in HEK293 cells assessed as residual conversion of [1,2-3H]-cortisone to cortisol at 0.2 uM by scintillation counting; type: cell-based; outline: as §1
Target sequence in this assay (P28845 whole entry, looked up): as the sequence (P28845 whole entry) above

[5] = Selectivity ratio of IC50 for human recombinant 11beta-HSD2 to IC50 for human recombinant 11beta-HSD1

Compound: CC(=O)N[C@H]1CC[C@]2(C)[C@H]3C(=O)C=C4[C@@H]5C[C@@](C)(C(=O)O)CC[C@]5(C)CC[C@@]4(C)[C@]3(C)CC[C@H]2C1(C)C
IC50 [1]: 458 nM
IC50 [2]: 825 nM

Compound: CC1(C)C(=O)CC[C@]2(C)[C@H]3C(=O)C=C4[C@@H]5C[C@@](C)(C(=O)O)CC[C@]5(C)CC[C@@]4(C)[C@]3(C)CC[C@@H]12
IC50 [2]: 619 nM

Compound: CC(=O)N[C@H]1CC[C@]2(C)[C@H]3C(=O)C=C4[C@@H]5C[C@@](C)(C(=O)N(C)O)CC[C@]5(C)CC[C@@]4(C)[C@]3(C)CC[C@H]2C1(C)C
Activity [3]: 4%
Activity [4]: 72%

Compound: CON(C)C(=O)[C@@]1(C)CC[C@]2(C)CC[C@]3(C)C(=CC(=O)[C@@H]4[C@@]5(C)CC[C@H](OC(C)=O)C(C)(C)[C@@H]5CC[C@]43C)[C@@H]2C1
Activity [3]: 72%
Activity [4]: 95%

Compound: CN(O)C(=O)[C@@]1(C)CC[C@]2(C)CC[C@]3(C)C(=CC(=O)[C@@H]4[C@@]5(C)CC[C@H](O)C(C)(C)[C@@H]5CC[C@]43C)[C@@H]2C1
Activity [3]: 7%
Activity [4]: 71%

Compound: CC1(C)[C@@H](NS(=O)(=O)C(F)(F)F)CC[C@]2(C)[C@H]3C(=O)C=C4[C@@H]5C[C@@](C)(C(=O)O)CC[C@]5(C)CC[C@@]4(C)[C@]3(C)CC[C@@H]12
Activity [3]: 22%
Activity [4]: 87%

Compound: CO/N=C1\CC[C@]2(C)[C@H]3C(=O)C=C4[C@@H]5C[C@@](C)(C(=O)O)CC[C@]5(C)CC[C@@]4(C)[C@]3(C)CC[C@H]2C1(C)C
IC50 [2]: 1510 nM

Compound: CON[C@@H]1CC[C@]2(C)[C@H]3C(=O)C=C4[C@@H]5C[C@@](C)(C(=O)O)CC[C@]5(C)CC[C@@]4(C)[C@]3(C)CC[C@H]2C1(C)C
Activity [3]: 5%
Activity [4]: 43%
IC50 [1]: 4.9 nM
IC50 [2]: 61.9 nM

Compound: CN(O)C(=O)[C@@]1(C)CC[C@]2(C)CC[C@]3(C)C(=CC(=O)[C@@H]4[C@@]5(C)CC[C@H](NS(=O)(=O)C(F)(F)F)C(C)(C)[C@@H]5CC[C@]43C)[C@@H]2C1
Activity [3]: 44%
Activity [4]: 71%

Compound: CON[C@H]1CC[C@]2(C)[C@H]3C(=O)C=C4[C@@H]5C[C@@](C)(C(=O)O)CC[C@]5(C)CC[C@@]4(C)[C@]3(C)CC[C@H]2C1(C)C
Activity [3]: 2%
Activity [4]: 33%
IC50 [1]: 14.5 nM
IC50 [2]: 42.7 nM

Compound: CON[C@H]1CC[C@]2(C)[C@H]3C(=O)C=C4[C@@H]5C[C@@](C)(C(=O)N(C)O)CC[C@]5(C)CC[C@@]4(C)[C@]3(C)CC[C@H]2C1(C)C
Activity [3]: 30%
Activity [4]: 93%

Compound: CN(O)C(=O)[C@@]1(C)CC[C@]2(C)CC[C@]3(C)C(=CC(=O)[C@@H]4[C@@]5(C)CC[C@@H](NS(=O)(=O)C(F)(F)F)C(C)(C)[C@@H]5CC[C@]43C)[C@@H]2C1
Activity [3]: 82%
Activity [4]: 88%

The next lines start with results.

Activity [3]: 50%
Activity [4]: 99%
Compound: CC1(C)[C@H](NS(=O)(=O)C(F)(F)F)CC[C@]2(C)[C@H]3C(=O)C=C4[C@@H]5C[C@@](C)(C(=O)O)CC[C@]5(C)CC[C@@]4(C)[C@]3(C)CC[C@@H]12

Activity [3]: 85%
Activity [4]: 86%
Compound: CC(=O)O[C@H]1CC[C@]2(C)[C@H]3C(=O)C=C4[C@@H]5C[C@@](C)(C(=O)N(O)C(C)(C)C)CC[C@]5(C)CC[C@@]4(C)[C@]3(C)CC[C@H]2C1(C)C

IC50 [2]: 1160 nM
Compound: CC1(C)[C@@H](O)CC[C@]2(C)[C@H]3C(=O)C=C4[C@@H]5C[C@@](C)(C(=O)NO)CC[C@]5(C)CC[C@@]4(C)[C@]3(C)CC[C@@H]12

Activity [3]: 4%
Activity [4]: 32%
Compound: CC1(C)[C@H](NS(C)(=O)=O)CC[C@]2(C)[C@H]3C(=O)C=C4[C@@H]5C[C@@](C)(C(=O)O)CC[C@]5(C)CC[C@@]4(C)[C@]3(C)CC[C@@H]12

Activity [3]: 4%
Activity [4]: 58%
Compound: CC1(C)[C@@H](NS(C)(=O)=O)CC[C@]2(C)[C@H]3C(=O)C=C4[C@@H]5C[C@@](C)(C(=O)O)CC[C@]5(C)CC[C@@]4(C)[C@]3(C)CC[C@@H]12

IC50 [1]: 2130 nM
IC50 [2]: 929 nM
Compound: CONC(=O)[C@@]1(C)CC[C@]2(C)CC[C@]3(C)C(=CC(=O)[C@@H]4[C@@]5(C)CC[C@H](O)C(C)(C)[C@@H]5CC[C@]43C)[C@@H]2C1
Ratio [5]: 0.4

IC50 [2]: 626 nM
Compound: CC(=O)O[C@H]1CC[C@]2(C)[C@H]3C(=O)C=C4[C@@H]5C[C@@](C)(C(=O)NO)CC[C@]5(C)CC[C@@]4(C)[C@]3(C)CC[C@H]2C1(C)C

Activity [3]: 84%
Activity [4]: 99%
Compound: C=CCONC(=O)[C@@]1(C)CC[C@]2(C)CC[C@]3(C)C(=CC(=O)[C@@H]4[C@@]5(C)CC[C@H](OC(C)=O)C(C)(C)[C@@H]5CC[C@]43C)[C@@H]2C1
